# This is a sample that favours compounds with a hit; in the whole collection about 1.9% have one here.
# IMP-1 inhibitor: IMP-1 metallo-beta-lactamase inhibitors, primary screen, biochemical, epi-absorbance readout, Pseudomonas aeruginosa enzyme | metallo-beta-lactamase IMP-1 (Pseudomonas aeruginosa) | purified IMP-1, nitrocefin hydrolysis, epi-absorbance fluorescence | inhibition, % at 5.6 µM | 0.45% of 290,000 active | AID 1556, 2009;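 active = inhibition above the mean plus 3 SD of all compounds in the same screening run, cut at about 4.5% in these data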
#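 Material – recombinant IMP-1 enzyme, purified · Amount – IMP-1 0.2 nM before substrate addition · Medium – HEPES buffer pH 7.1 with ZnSO4 and Brij 35 · Timing – 25 °C, 15 min preincubation, 25 min reaction · Measured by – plate fluorescence quenching by hydrolysis product, ex 480/em 530 nm · Read-out – percent enzyme inhibition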
# HCV core dimer: inhibitors of HCV core protein dimerization, primary screen, biochemical, TR-FRET, high-throughput; 0.33% of 300,000 active; TR-FRET GST/Flag-core106 dimerization, 1536-well; AID 1899, 2009; inhibition, % at 5 µM;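 active = inhibition above the mean of all tested compounds plus 3 SD, set per screening campaign, cut at about 45% in these data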
#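 System – GST-tagged and Flag-tagged HCV core protein residues 1-106 · Repeats – one well for each compound · Technique – TR-FRET 671 and 617 nm emission · Doses – one concentration, 5 µM, in 0.5% DMSO · Times – 4 h, 22.5 °C incubation · Also added – Eu donor and XL665 acceptor anti-tag antibodies · Measure – percent inhibition of core106 dimerization signal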
# NadD block: inhibitors of S. aureus NadD, primary screen, biochemical, colorimetric, uHTS; 0.78% of 360,000 active; Nicotinate-nucleotide adenylyltransferase NadD (Staphylococcus aureus N315); inhibition, % at 20 µM; purified NadD enzyme, colorimetric absorbance read-out; in the data active = inhibition above about 26%
# VIM-2 inh: VIM-2 metallo-beta-lactamase inhibitors, primary screen, biochemical, epi-absorbance readout, Pseudomonas aeruginosa enzyme; inhibition, % at 5.6 µM; 0.89% of 290,000 active; purified VIM-2, nitrocefin hydrolysis, epi-absorbance fluorescence;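 active = inhibition above the mean of all tested compounds plus 3 SD, cutoff set per screening run, cut at about 7.5% in these data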;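 also: red hydrolysis product quenches plate fluorescence so inhibitors raise well fluorescence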
# NadD inh conf: inhibitors of S. aureus NadD, confirmation, biochemical, colorimetric, single concentration; purified S. aureus NadD, colorimetric enzyme assay; 13% of 2,000 active; shares compounds with NadD block; inhibition, % at 20 µM; AID 624309, 2012; in the data active = inhibition mostly above about 42%, no sharp cut-off; inactive = mostly below about 42%
# A number is an active result; – = inactive; · = no result given.
SMILES,IMP-1 inhibitor,HCV core dimer,NadD block,VIM-2 inh,NadD inh conf
Cc1ccccc1OCc1nnc(SCC(=O)Nc2ccc3nc(SCC(=O)Nc4ccccc4)sc3c2)n1C,–,–,32,–,–
CCOc1ccccc1N1CCN(S(=O)(=O)c2ccc3c4c(cccc24)C(=O)N3)CC1,–,–,30,–,–
CC(C)C[C@@H](CN)NC(=O)c1nc[nH]c1C(=O)N[C@@H](CC(C)C)C(=O)CNC[C@H](C)NC(=O)c1nc[nH]c1C(=O)N[C@@H](CC(=O)O)C(=O)O,·,·,–,·,·
COc1ccc2oc(C(=O)Nc3nc(-c4ccccn4)cs3)c(C)c2c1,·,56,34,·,–
Cc1ccc(SCc2cc(=O)n3ccsc3n2)c(C)c1,–,–,·,–,·
Cc1ccc(NC(=O)c2cc3c(s2)CCCC3)cc1S(=O)(=O)Nc1ccccc1Cl,–,–,30,–,–
O=C(/C=C/c1cccs1)Nc1ccc(N2CCOCC2)c(S(=O)(=O)Nc2cc(Cl)ccc2Cl)c1,–,–,34,–,–
Cc1ccc(-c2cc(C(=O)Nc3ccc(S(=O)(=O)Nc4ncccn4)cc3)c3ccccc3n2)cc1,–,–,33,–,–
O=C(Nc1cccc(Cl)c1)c1nc[nH]c1C(=O)NCCCCNC(=O)c1[nH]cnc1C(=O)Nc1cccc(Cl)c1,·,·,31,·,–
CC(C)[C@@H]1CC2=C(C(=O)OC(C)(C)O2)[C@H](CCc2ccccc2)O1,·,·,–,·,·
COc1ccc(Br)cc1C(=O)NC(=S)Nc1c(C)n(C)n(-c2ccccc2)c1=O,–,–,–,–,·
Cc1cccc(Nc2c3c(nc4ccccc24)CCC3)c1,–,–,–,–,·
Cn1cccc1C(=O)OCC(=O)Nc1ccc2c(c1)OCCO2,·,·,–,·,·
C=CCn1c(-c2cccn(Cc3cccc(Cl)c3)c2=O)n[nH]c1=S,–,–,–,–,·
O=C(Cc1ccccc1)Nc1ccc(N2CCCC2)cc1,–,–,41,–,–
O=C(Cc1csc(Nc2nc(=S)[nH]c3ccccc23)n1)N1CCN(c2cccc(C(F)(F)F)c2)CC1,–,–,33,–,–
CCOc1ccc2c(ccc(/C=C/c3cc(C)c4cccnc4c3O)[n+]2C)c1,·,·,55,·,89
CCOc1ccc(CCN2C(=S)N([C@@H](CC(C)C)CN3CCC[C@@H]3CN3C(=S)NC[C@@H]3Cc3ccccc3)C[C@@H]2Cc2ccc(O)cc2)cc1,·,·,36,·,–
COc1ccccc1NS(=O)(=O)c1cccc(C(=O)N/N=C/c2cn(-c3ccccc3)nc2-c2ccccc2)c1,–,–,33,–,–
CC(C)(C)S(=O)N1Cc2cc(C(=O)NCc3ccc4c(c3)OCO4)nc(-c3cccc(-c4cc5ccccc5o4)c3)c2[C@@H]1CCO (stereo partly drawn),·,·,33,·,–
COc1ccc(-c2nn(-c3ccccc3)cc2C(=O)N/N=C/c2ccc([N+](=O)[O-])o2)cc1,–,–,31,–,–
Cc1ccc(-c2cc(-c3ccco3)c3c(N)c(C(=O)NN)oc3n2)cc1,–,–,28,–,–
CCOC(=O)c1cc(C(=O)c2ccccc2O)cn2c(=O)c3c(C)c(C)sc3nc12,–,–,·,–,·
O=C(O)COc1ccc(/C=N/NC(=O)c2cccc3ccccc23)cc1,–,–,–,–,·
O=C(Cc1csc(Nc2nc(=S)[nH]c3ccccc23)n1)NCc1cccc(Cl)c1,–,–,32,–,–
SMILES,IMP-1 inhibitor,HCV core dimer,NadD block,VIM-2 inh,NadD inh conf
CCOc1ccccc1C(=O)Oc1cc(C)[nH]c(=O)c1[N+](=O)[O-],–,–,–,–,·
COc1ccc(NS(=O)(=O)c2cccc(C(=O)N/N=C/c3cn(-c4ccccc4)nc3-c3ccccc3)c2)cc1,–,–,–,–,·
O=C(O)/C=C/c1cn(-c2ccccc2)nc1-c1ccc(-c2ccc([N+](=O)[O-])cc2)o1,–,–,49,–,–
CC(C)(C)OC(=O)NCCCCCNC(=O)c1[nH]cnc1C(=O)Nc1cccc(Cl)c1,·,·,–,·,·
Cc1cc2cc(CNC(=O)Nc3cccc(Cl)c3)ccc2n1C,–,–,34,–,–
Cc1ccc(S(=O)(=O)N2CCN(Cc3csc(C)n3)CC2)cc1,–,–,–,–,·
CSc1cccc(CN(C)C(=O)C2CCC(=O)N(CCCN3CCCC3=O)C2)c1 (stereo not drawn),–,–,–,–,·
CC#C[C@@H](CC)c1ccc2ccn(C)c2c1,·,·,–,·,·
CCc1cc(=O)oc2c3c(cc(OCC(=O)NCc4ccccn4)c12)OC(C)(C)CC3,–,–,–,–,·
CCCc1ccc(-c2cc(C(=O)N/N=C/c3ccc([N+](=O)[O-])o3)c3ccccc3n2)cc1,–,–,34,–,–
N#CC1=C(S)N(c2ccccc2)C(c2ccc(-c3cccc(Cl)c3)o2)NC1=O (stereo not drawn),7.5,–,42,–,–
COc1ccc(NC(=O)CN2C(=O)COc3ccc(S(=O)(=O)N4CCOCC4)cc32)cc1Cl,–,–,–,–,·
C=CCSC1=N/C(=C\c2cc(OCC)c(OC(C)=O)c([N+](=O)[O-])c2)C(=O)S1,–,–,33,–,–
CCCn1c2ccccc2c2cnn(CC(=O)N3CCOCC3)c(=O)c21,–,–,–,–,·
O=C1O[C@H]([C@@H](O)CO)C(O)=C1O,·,–,35,·,–
Cn1c(=O)cc(SCC(=O)NCCCN2CCN(c3ccccc3F)CC2)c2ccccc21,–,–,–,–,·
CCCCc1cc(=O)oc2cc(C)cc(OCC(=O)NCCN3CCOCC3)c12,–,–,–,–,·
Cc1cc(NC(=O)CSCC(=O)Nc2ccc(C)c(C)c2)no1,·,·,–,·,·
O=C(CSc1nnc(Cc2csc(Nc3cccc(Cl)c3)n2)o1)N1CCc2ccccc21,–,–,57,–,–
O=C(/C=C/c1ccc(Cl)c([N+](=O)[O-])c1)Nc1ccc(N2CCCC2)cc1,–,–,42,–,–
CCc1cc(=O)oc2cc(OC(C)C(=O)NCCCn3ccnc3)ccc12 (stereo not drawn),–,–,–,–,·
CCOC(=O)C1CCN(S(=O)(=O)c2cc(C(=O)N3CCCCC3)ccc2OC)CC1,–,–,–,–,·
Cc1nn(C)c(C(=O)N2CCc3ccccc32)c1Br,–,–,–,–,·

# Compound activity from PubChem.
